The source of these data is ChEMBL document CHEMBL6083216, “Rational design and in vitro testing of new urease inhibitors to prevent urinary catheter blockage” (RSC Med Chem, 2024).

Series [1] has as its system Proteus mirabilis. Description: Potency index, ratio of acetohydroxamic acid IC50 to test compound IC50 for inhibition of Proteus mirabilis B4 urease activity using urea as substrate incubated for 30 mins by absorbance based assay. The procedure, abridged: (§1)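 Berthelot ammonia assay with whole-cell P. mirabilis B4, grown overnight in LB at 37 °C, pelleted and resuspended in PBS (0.004 mg mL−1 in phosphate buffer). Cells incubated with compound (10-fold dilutions) and 50 mM urea for 30 min at 37 °C. Phenol/nitroprusside and NaOH/hypochlorite reagents added, 30 min at 37 °C, A636 read. Activity normalised to controls; IC50 by non-linear regression; n = 6.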

A short description of series [2]: Inhibition of Proteus mirabilis B4 urease activity using urea as substrate incubated for 30 mins by absorbance based assay. The method, boiled down: as §1
Series [3] deals with Proteus mirabilis. Description: Antibacterial activity against Proteus mirabilis assessed as inhibition of bacterial growth incubated for 18 hrs by absorbance based plate reader analysis. In kind it is functional, organism-based. The method, boiled down: (§2)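 Broth microdilution in LB: compound in sterile water with 5% (v/v) DMSO, two-fold serial dilutions; subculture at 1 × 10^6 CFU mL−1 added. 37 °C for 18 h, shaken 10 s before each OD600 reading taken at intervals. MIC read visually at 18 h and from growth curves as lowest concentration inhibiting growth. Wells with broth only and with bacteria only as controls.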

Series [4] relates to HepG2. Description: Cytotoxicity against human HepG2 cells assessed as effect on cell survival at <1.25 mM measured for 24 hrs by MTT assay. It is filed as toxicity, cell-based. Particulars: hepg2, 24 h, 1250 µM. The procedure, abridged:
(§3)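 HepG2 cells in complete DMEM at 37 °C, 5% CO2, seeded at 1 × 10^4 cells per well. Compounds diluted serially from 10 mM with 1% DMSO in DMEM; 24 h exposure. MTT (1 mg mL−1) for 60 min at 37 °C, dissolved in isopropanol, absorbance read at 590 nm (reference 620 nm). % survival relative to untreated cells; three biological repeats.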
For orientation: Tetrazolium assays rely on reduction of a dye to a coloured formazan, in cell work by metabolically active cells.

A short description of series [5]: Hemolytic activity in human erythrocytes at 0.080 to 5 mM incubated for 1 hrs by absorbance based assay. It is filed as toxicity, cell-based. Conditions: erythrocyte, 5000 µM, dose 0.08-5 mM. The procedure, abridged:
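Pooled heparinised whole blood from three donors; erythrocytes washed three times in saline and diluted to 1% (v/v). Incubated with compound (5–0.08 mM, serial dilution of a 10 mM stock with 1% DMSO in PBS) for 1 h at 37 °C with rotation. Saline and 1% triton as controls. Supernatant absorbance read at 404 nm; % haemolysis relative to lysed cells.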

The subject of the next series is Escherichia coli. Description: Antibacterial activity against Escherichia coli NSM59 assessed as inhibition of bacterial growth incubated for 18 hrs by absorbance based plate reader analysis. In kind it is functional, organism-based. The method, boiled down: as §2
In series [6] the test system is HepG2. Description: Cytotoxicity against human HepG2 cells assessed as effect on cell survival at 10 mM measured within 24 hrs by MTT assay. In kind it is toxicity, cell-based. Particulars: hepg2, 24 h, 10000 µM. The method, boiled down:
as §3

As to `NC(=S)NCc1ccccc1`, the Ratio IC50 in the series with Proteus mirabilis [1] came out at 1.61. The IC50 in series [2] is 2.27 10^-5mol/dm3.

In the case of `S=C(NCc1cccnc1)NCc1cccnc1`, the Activity result in the series on Proteus mirabilis [3] is “Moderate_effect”; in the series on HepG2 [4], “Non-toxic”; in series [5], “Non-toxic”; in the series with Escherichia coli, “Moderate_effect”; in the series on HepG2 [6] it was “Toxic”. In addition, the Ratio IC50 with Proteus mirabilis [1] turned out to be 26.1. The IC50 in series [2] was 1.4 10^-6mol/dm3.

On to `CC(=O)NO` [ACETOHYDROXAMIC ACID], for which the Activity result in the series on Proteus mirabilis [3] is reported as “Moderate_effect”; in the series with HepG2 [4], “Non-toxic”; in series [5], “Non-toxic”; in the series on Escherichia coli, “Moderate_effect”; with HepG2 [6], “Toxic”. For the same compound, the IC50 in series [2] is listed as 3.66 10^-5mol/dm3.

`NC(=S)Nc1ccccc1` [PHENYLTHIOUREA]: in the series on Proteus mirabilis [1], the Ratio IC50 is 0.002. In addition, the IC50 in series [2] is given as 9.66 10^-6mol/dm3.

For the compound `O=c1c(O)c(-c2ccc(O)c(O)c2)oc2cc(O)cc(O)c12` [QUERCETIN], in the series with Proteus mirabilis [1], the Ratio IC50 worked out at 0.001. For the same compound, in series [2], the IC50 is 8.66 10^-7mol/dm3.
